Test results from ChEMBL document CHEMBL1154971, “Synthesis and evaluation of opioid receptor-binding affinity of elaeocarpenine and its analogs” (Bioorg Med Chem Lett, 2010).

Columns and labels:
Mu-type opioid receptor = Mu-type opioid receptor (Homo sapiens, UniProt P35372); test: Displacement of [3H]DAMGO from human mu opioid receptor expressed in HEK293 cells; type: cell-based
Procedure, shortened: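 Radioligand competition binding against [³H]DAMGO on human μ-opioid receptor in transfected HEK-293 cells; affinity derived from displacement of the tritiated ligand.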

[1] = target: Delta-type opioid receptor (Homo sapiens, UniProt P41143); test: Displacement of [3H]DADLE from human delta opioid receptor expressed in CHO cells
[2] = target: Kappa-type opioid receptor (Rattus norvegicus, UniProt P34975); test: Displacement of [3H]U69593 from rat kappa opioid receptor expressed in CHO cells
Chain of Kappa-type opioid receptor (P34975 whole entry): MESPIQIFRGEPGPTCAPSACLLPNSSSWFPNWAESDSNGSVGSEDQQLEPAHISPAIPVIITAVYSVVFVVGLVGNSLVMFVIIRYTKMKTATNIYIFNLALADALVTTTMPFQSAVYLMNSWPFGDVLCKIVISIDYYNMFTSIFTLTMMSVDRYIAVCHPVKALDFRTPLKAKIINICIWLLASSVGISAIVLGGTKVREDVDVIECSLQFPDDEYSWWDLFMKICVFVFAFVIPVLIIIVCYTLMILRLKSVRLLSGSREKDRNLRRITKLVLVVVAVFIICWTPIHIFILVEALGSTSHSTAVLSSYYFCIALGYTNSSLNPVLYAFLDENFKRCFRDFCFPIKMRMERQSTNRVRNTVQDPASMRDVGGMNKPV

Chain of Mu-type opioid receptor (P35372 whole entry): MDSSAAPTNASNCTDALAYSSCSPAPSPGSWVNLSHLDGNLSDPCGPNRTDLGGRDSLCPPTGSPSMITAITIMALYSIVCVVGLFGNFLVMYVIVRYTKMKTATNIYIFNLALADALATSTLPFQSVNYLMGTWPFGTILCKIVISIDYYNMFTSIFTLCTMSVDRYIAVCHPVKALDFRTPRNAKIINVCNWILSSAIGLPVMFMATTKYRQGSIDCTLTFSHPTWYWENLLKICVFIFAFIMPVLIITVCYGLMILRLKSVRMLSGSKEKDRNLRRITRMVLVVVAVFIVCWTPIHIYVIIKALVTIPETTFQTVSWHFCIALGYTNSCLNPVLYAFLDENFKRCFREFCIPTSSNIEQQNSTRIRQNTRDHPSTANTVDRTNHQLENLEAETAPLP
Chain of Delta-type opioid receptor (P41143 whole entry): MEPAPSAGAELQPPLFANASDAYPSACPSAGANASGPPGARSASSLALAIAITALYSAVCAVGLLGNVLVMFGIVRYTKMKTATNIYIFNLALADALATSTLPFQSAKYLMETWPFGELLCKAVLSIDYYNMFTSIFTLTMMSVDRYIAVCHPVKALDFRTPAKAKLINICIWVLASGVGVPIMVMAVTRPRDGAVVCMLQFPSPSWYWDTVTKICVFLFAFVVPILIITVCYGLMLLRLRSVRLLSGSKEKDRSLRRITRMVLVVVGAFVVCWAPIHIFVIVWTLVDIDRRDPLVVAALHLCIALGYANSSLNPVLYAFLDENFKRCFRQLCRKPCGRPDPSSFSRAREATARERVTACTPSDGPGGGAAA

Compound | Ki (Mu-type opioid receptor) [µM] | Ki [1] [µM] | Ki [2] [µM]
Cc1cccc(O)c1C(=O)C1=CCCN2CCC[C@@H]12 | 45 | 94 | 24
COc1cccc(C)c1C(=O)C1=CCCN2CCC[C@@H]12 | > 200 | > 200 | 20
O=C(C1=CCCN2CCC[C@@H]12)c1ccccc1O | 49 | > 200 | 83
Cc1cccc(O)c1C(=O)C1=CCCCN2CCC[C@@H]12 | 13 | > 200 | –
Cc1cccc(O)c1C(=O)C1=CCN2CCC[C@@H]12 | 3.2 | > 200 | 35
Cc1cccc(O)c1C(=O)C1=CCCN2CCC[C@H]12 [ELAEOCARPENINE] | 18 | 14 | 12
